Measured values collected from several papers.
Each line is one published result; the experiments were not run side by side.

SMILES | test | test system | conditions | quantity | value
CC(C)C[C@H](NC(=O)[C@@H]1COCCCCCC(=O)N2C[C@H](F)C[C@H]2C(=O)N1)C(=O)[C@@]1(C)CO1 | – | male BALB/c mouse, plasma | oral, 150 mg/kg | bioavailability | ~10%
Cc1cc(-c2cn[nH]c2-c2cccc(OCc3cccc(C#N)c3)c2)cc(C)n1 | – | mouse, plasma | oral, 200 mg/kg | bioavailability | 47%
CC1=NN(/C(=N/c2nnc(C)s2)Nc2ccc(C)c(C)c2)C(c2cc(F)c(F)c(F)c2)S1 (stereo not shown) | – | male CD-1 mouse, plasma | oral, 30 mg/kg | bioavailability | 13.4%
CN1CCN(C(=O)[C@H](CCCN[C@@H]2C[C@H]2c2ccc(F)cc2)NC(=O)c2ccc(-n3ccnn3)cc2)CC1 | – | CD-1 mouse, plasma | oral, 10 mg/kg | AUC(0-t) | 2.27 µM·h
CCOc1ccc(N(C)S(=O)(=O)c2cc(Cl)sc2C(=O)Nc2cc(Cl)cc(C(=O)O)c2)cc1OC | – | male C57BL/6 mouse, plasma | intraperitoneal, 10 mg/kg | AUC(0-inf) | 6100 ng·h/mL
Cc1c(C(=O)O)ccc2c3n(nc12)[C@@H]1[C@H](C3)N(CC2CC2)[C@@]2(C(=O)Nc3cc(Cl)ccc32)[C@H]1c1cccc(Cl)c1F | – | FVB mouse, plasma | oral, 10 mg/kg, single dose | bioavailability | 79%
Cc1c(C(=O)O)ccc2c3n(nc12)[C@@H]1[C@H](C3)N(CC2CC2)[C@@]2(C(=O)Nc3cc(Cl)ccc32)[C@H]1c1cccc(Cl)c1F | – | female mouse, plasma | oral, 5 mg/kg | bioavailability | 119%
Nc1ncn([C@H]2C[C@H](O)[C@@H](CO)O2)c(=O)n1 | – | female C57BL/6 mouse, plasma | intravenous, 0.4 mg/kg | AUC(0-t) | 182 ng·h/mL
Cc1cc2sc(N)nc2c2cccnc12 | – | female BALB/c mouse, plasma | intraperitoneal, 30 mg/kg, single dose | AUC(0-t) | 45500 ng·h/mL
Nc1ccc(/N=N/c2cccc(F)c2F)c(N)n1 | – | male CD-1 mouse, plasma | intraperitoneal, 100 mg/kg | bioavailability | 261%
CNC(=O)c1ccc(N2C(=S)N(c3ccc(C#N)c(C(F)(F)F)c3)C(=O)C2(C)C)cc1F | – | male C57BL/6 mouse, plasma | oral, 0.0215 mmol/kg | bioavailability | 45%
CCN1CCN(Cc2ccc(NC(=O)c3ccc(C)c(NC(=O)c4cncc(-c5cccs5)c4)c3)cc2C(F)(F)F)CC1 | – | mouse, plasma | intraperitoneal, 15 mg/kg, single dose | AUC(0-inf) | 1750 ng·h/mL
CN(C)C/C=C/C(=O)Nc1cc2c(Nc3ccc(F)c(Cl)c3)ncnc2cc1O[C@H]1CCOC1 | chemical stability | PBS | 250 µM, pH 7.4 | half-life | > 100 h
